This passage reports Ki results from BindingDB's records for doi:10.1021/jm300238h (Sanford-Burnham Medical Research Institute, 2012).

The structures appear in SMILES notation.

In this assay the target is Protease (Human immunodeficiency virus 1, UniProt Q9YQ12). The assay can be described thus: Inhibition of wild type HIV1 protease by FRET assay. Put shortly: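 Recombinant HIV-1 protease Q7K, desalted into 20 mM sodium acetate pH 5, apparent concentration ~50 nM (UV 280 nm). Inhibitors in DMSO, 12 concentrations, added with protease to buffer pH 4.7 (0.1 M NaOAc, 1 M NaCl, 1 mM EDTA, 1 mM DTT, 2% DMSO, 1 mg/mL BSA). Cleavage started by injecting EDANS/DABCYL peptide substrate. Ki from initial velocities fitted to the Morrison equation.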
Sequence of Protease (Q9YQ12 whole entry): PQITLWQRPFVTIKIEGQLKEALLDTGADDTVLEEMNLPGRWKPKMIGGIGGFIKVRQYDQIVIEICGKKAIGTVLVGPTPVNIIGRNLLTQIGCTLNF

`COc1ccc(S(=O)(=O)N(CC(C)C)C[C@@H](O)[C@H](Cc2ccccc2)NC(=O)[C@@H]2CN(c3cccc(C(C)=O)c3)C(=O)O2)cc1` [(5S)-3-(3-Acetylphenyl)-N-[(1S,2R)-1-benzyl-2-hydroxy-3-[isobutyl[(4-methoxyphenyl)sulfonyl]amino]propyl]-2-oxooxazolidine-5-carboxamide] displayed a Ki of 1 pM.

The term Ki denotes the equilibrium dissociation constant of an inhibitor or competing ligand from its target. Low values mean higher affinity, high ones lower affinity.
